Data reported in ChEMBL document CHEMBL3244181, “Synthesis and biological activity of cocaine analogues. 2. 6H-[2]Benzopyrano[4,3-c]pyridin-6-ones” (J Med Chem, 1979).

What was measured:
[1] = Inhibition of [3H]norepinephrine reuptake at norepinephrine transporter in CD Charles River albino rat brain synaptosomes after 5 mins by scintillation counting analysis; format: subcellular
Outline: (§1)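 Synaptosomes were taken from the 0.8/1.2 M sucrose gradient interface and resuspended in Krebs Ringer phosphate with pargyline (1.6 mg/100 mL) and glucose (237 mg/100 mL). They were incubated with unlabelled norepinephrine and [3H]norepinephrine for 5 min at 30 °C, quenched with cold buffer, and pelleted at 10000g. Pellet counts, minus post-incubation tracer blanks, gave % inhibition as (control − sample)/control cpm.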

[2] = species on record: Rattus norvegicus; assay: Inhibition of [3H]norepinephrine reuptake at norepinephrine transporter in CD Charles River albino rat brain synaptosomes at 10^-5 M after 5 mins by scintillation counting analysis; format: subcellular; outline: as §1
[3] = molecular target: Sodium-dependent serotonin transporter (Homo sapiens) (UniProt P31645); assay: Inhibition of serotonin reuptake at SERT (unknown origin) at 10^-5 M
[4] = molecular target: Sodium-dependent dopamine transporter (Homo sapiens) (UniProt Q01959); assay: Inhibition of dopamine reuptake at DAT (unknown origin) at 10^-5 M
[5] = species on record: Rattus norvegicus; assay: Inhibition of [3H]norepinephrine reuptake at norepinephrine transporter in rat brain at 10^-5 M by scintillation counting analysis; format: tissue-based

Chain of Sodium-dependent dopamine transporter (Homo sapiens) (Q01959 whole entry): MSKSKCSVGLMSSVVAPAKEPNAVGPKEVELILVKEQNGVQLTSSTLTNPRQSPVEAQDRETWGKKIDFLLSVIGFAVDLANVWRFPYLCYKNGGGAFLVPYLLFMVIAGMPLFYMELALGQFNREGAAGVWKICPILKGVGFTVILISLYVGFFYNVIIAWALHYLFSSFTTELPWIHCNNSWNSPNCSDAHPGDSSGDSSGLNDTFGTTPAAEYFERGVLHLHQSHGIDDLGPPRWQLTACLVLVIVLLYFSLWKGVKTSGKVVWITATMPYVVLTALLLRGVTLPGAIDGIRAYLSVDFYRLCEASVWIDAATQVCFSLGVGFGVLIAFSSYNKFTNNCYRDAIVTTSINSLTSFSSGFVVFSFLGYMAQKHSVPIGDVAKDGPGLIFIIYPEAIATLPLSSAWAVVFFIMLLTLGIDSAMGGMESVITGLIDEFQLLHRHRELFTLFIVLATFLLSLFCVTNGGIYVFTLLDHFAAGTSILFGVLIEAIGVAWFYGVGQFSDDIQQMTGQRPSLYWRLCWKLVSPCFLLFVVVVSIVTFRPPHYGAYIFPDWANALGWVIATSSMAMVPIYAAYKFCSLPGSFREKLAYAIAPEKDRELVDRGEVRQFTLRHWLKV
Chain of Sodium-dependent serotonin transporter (Homo sapiens) (P31645 whole entry, looked up): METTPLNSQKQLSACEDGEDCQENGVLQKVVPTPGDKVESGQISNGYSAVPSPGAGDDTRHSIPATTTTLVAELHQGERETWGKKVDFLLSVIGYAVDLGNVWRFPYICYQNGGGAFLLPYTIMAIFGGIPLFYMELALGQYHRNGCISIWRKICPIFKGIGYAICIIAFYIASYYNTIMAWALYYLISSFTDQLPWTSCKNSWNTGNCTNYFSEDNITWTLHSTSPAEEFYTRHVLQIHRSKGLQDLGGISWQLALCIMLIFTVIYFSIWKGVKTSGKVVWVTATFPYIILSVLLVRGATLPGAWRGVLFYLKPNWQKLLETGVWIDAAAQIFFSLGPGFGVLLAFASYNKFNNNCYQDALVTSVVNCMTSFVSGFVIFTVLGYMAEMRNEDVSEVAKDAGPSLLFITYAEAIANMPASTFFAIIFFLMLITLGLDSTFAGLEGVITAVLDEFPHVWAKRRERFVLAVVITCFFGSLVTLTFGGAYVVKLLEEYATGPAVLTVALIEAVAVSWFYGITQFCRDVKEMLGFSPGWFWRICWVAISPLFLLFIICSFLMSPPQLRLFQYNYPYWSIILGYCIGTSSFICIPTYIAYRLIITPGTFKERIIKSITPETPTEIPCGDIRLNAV

Structure (SMILES) | IC50 [1] [µM] | inhibition [2] [%] | inhibition [3] [%] | inhibition [4] [%] | inhibition [5] [%]
CN1[C@@H]2CC[C@H]1C[C@H](OC(=O)c1ccccc1)C2 | 5.6 |  |  |  | 
CN1CCc2oc(=O)c3ccccc3c2C1 | 320 |  |  |  | 
CN1CC[C@H]2OC(=O)c3ccccc3[C@H]2C1 (relative stereo) | 650 | 0 |  |  | 
CN1CC[C@H]2OC(=O)c3ccccc3[C@@H]2C1 (relative stereo) | 320 | 36 | 0 | 3 | 11
COC(=O)[C@H]1[C@@H](OC(=O)c2ccccc2)C[C@@H]2CC[C@H]1N2C [COCAINE] | 0.575 |  |  |  | 
